According to ChEMBL document CHEMBL5058577, “EUbOPEN Chemogenomics Library 2 (Multiplex)” (2022):

Test system: Fibroblast
Test: Multiplex assay against human fibroblast
Format: toxicity, cell-based
Procedure, shortened: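 Cells stained live at seeding with Hoechst33342, BioTracker Green Microtubule Cytoskeleton Dye, MitoTracker Red and Annexin V Alexa Fluor 680 were imaged on a CQ1 microscope at 37°C and 5% CO2 after compound addition. Their classification by CellPathfinder machine-learning gating ran from Hoechst high-intensity objects versus normal cells, to healthy, pyknosed or fragmented nuclei among normal cells, to mitotic or apoptotic among pyknosed cells. Tubulin, mitochondrial-mass and membrane-permeability phenotypes are per cents of healthy-nucleus cells.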

[1] = 12 h, 1 µM, compound concentration 1 uM, replicate 1
[2] = 12 h, 1 µM, compound concentration 1 uM, replicate 2
[3] = 12 h, 10 µM, compound concentration 10 uM, replicate 1
[4] = 12 h, 10 µM, compound concentration 10 uM, replicate 2
[5] = 24 h, 1 µM, compound concentration 1 uM, replicate 1
[6] = 24 h, 1 µM, compound concentration 1 uM, replicate 2
[7] = 24 h, 10 µM, compound concentration 10 uM, replicate 1
[8] = 24 h, 10 µM, compound concentration 10 uM, replicate 2
[9] = 48 h, 1 µM, compound concentration 1 uM, replicate 1
[10] = 48 h, 1 µM, compound concentration 1 uM, replicate 2
[11] = 48 h, 10 µM, compound concentration 10 uM, replicate 1
[12] = 48 h, 10 µM, compound concentration 10 uM, replicate 2

COCCn1c(C)c(C)s/c1=N\C(=O)C1C(C)(C)C1(C)C
Population Apoptotic (%) [1]: 43%
Population Fragmented Nuclei (%) [1]: 18%
Population Healthy Nuclei (%) [1]: 69%
Population Hoechst High Intensity Objects (%) [1]: 0%
Population Membrane Permeable-Phenotype (%) [1]: 0%
Population Mitochondria Different-Phenotype (%) [1]: 7%
Population Mitotic Cells (%) [1]: 56%
Population Normal (%) [1]: 99%
Population Pyknosed Nuclei (%) [1]: 11%
Population Tubulin-Different-Phenotype (%) [1]: 34%
Total Cell Count [1]: 136
Population Apoptotic (%) [2]: 40%
Population Fragmented Nuclei (%) [2]: 22%
Population Healthy Nuclei (%) [2]: 57%
Population Hoechst High Intensity Objects (%) [2]: 4%
Population Membrane Permeable-Phenotype (%) [2]: 1%
Population Mitochondria Different-Phenotype (%) [2]: 5%
Population Mitotic Cells (%) [2]: 60%
Population Normal (%) [2]: 95%
Population Pyknosed Nuclei (%) [2]: 19%
Population Tubulin-Different-Phenotype (%) [2]: 32%
Total Cell Count [2]: 133
Population Apoptotic (%) [3]: 64%
Population Fragmented Nuclei (%) [3]: 19%
Population Healthy Nuclei (%) [3]: 59%
Population Hoechst High Intensity Objects (%) [3]: 2%
Population Membrane Permeable-Phenotype (%) [3]: 1%
Population Mitochondria Different-Phenotype (%) [3]: 14%
Population Mitotic Cells (%) [3]: 35%
Population Normal (%) [3]: 97%
Population Pyknosed Nuclei (%) [3]: 20%
Population Tubulin-Different-Phenotype (%) [3]: 56%
Total Cell Count [3]: 167
Population Apoptotic (%) [4]: 37%
Population Fragmented Nuclei (%) [4]: 38%
Population Healthy Nuclei (%) [4]: 40%
Population Hoechst High Intensity Objects (%) [4]: 6%
Population Membrane Permeable-Phenotype (%) [4]: 13%
Population Mitochondria Different-Phenotype (%) [4]: 8%
Population Mitotic Cells (%) [4]: 62%
Population Normal (%) [4]: 93%
Population Pyknosed Nuclei (%) [4]: 21%
Population Tubulin-Different-Phenotype (%) [4]: 64%
Total Cell Count [4]: 120
Population Apoptotic (%) [5]: 64%
Population Fragmented Nuclei (%) [5]: 15%
Population Healthy Nuclei (%) [5]: 72%
Population Hoechst High Intensity Objects (%) [5]: 2%
Population Membrane Permeable-Phenotype (%) [5]: 1%
Population Mitochondria Different-Phenotype (%) [5]: 5%
Population Mitotic Cells (%) [5]: 35%
Population Normal (%) [5]: 97%
Population Pyknosed Nuclei (%) [5]: 11%
Population Tubulin-Different-Phenotype (%) [5]: 38%
Total Cell Count [5]: 122
Population Apoptotic (%) [6]: 54%
Population Fragmented Nuclei (%) [6]: 28%
Population Healthy Nuclei (%) [6]: 54%
Population Hoechst High Intensity Objects (%) [6]: 3%
Population Membrane Permeable-Phenotype (%) [6]: 5%
Population Mitotic Cells (%) [6]: 45%
Population Normal (%) [6]: 96%
Population Pyknosed Nuclei (%) [6]: 17%
Population Tubulin-Different-Phenotype (%) [6]: 37%
Total Cell Count [6]: 132
Population Apoptotic (%) [7]: 68%
Population Fragmented Nuclei (%) [7]: 20%
Population Healthy Nuclei (%) [7]: 59%
Population Hoechst High Intensity Objects (%) [7]: 4%
Population Membrane Permeable-Phenotype (%) [7]: 0%
Population Mitochondria Different-Phenotype (%) [7]: 15%
Population Mitotic Cells (%) [7]: 31%
Population Normal (%) [7]: 95%
Population Pyknosed Nuclei (%) [7]: 19%
Population Tubulin-Different-Phenotype (%) [7]: 61%
Total Cell Count [7]: 154
Population Apoptotic (%) [8]: 33%
Population Fragmented Nuclei (%) [8]: 40%
Population Healthy Nuclei (%) [8]: 36%
Population Hoechst High Intensity Objects (%) [8]: 3%
Population Membrane Permeable-Phenotype (%) [8]: 11%
Population Mitochondria Different-Phenotype (%) [8]: 19%
Population Mitotic Cells (%) [8]: 66%
Population Normal (%) [8]: 96%
Population Pyknosed Nuclei (%) [8]: 23%
Population Tubulin-Different-Phenotype (%) [8]: 66%
Total Cell Count [8]: 120
Population Apoptotic (%) [9]: 60%
Population Fragmented Nuclei (%) [9]: 23%
Population Healthy Nuclei (%) [9]: 63%
Population Hoechst High Intensity Objects (%) [9]: 4%
Population Membrane Permeable-Phenotype (%) [9]: 0%
Population Mitochondria Different-Phenotype (%) [9]: 4%
Population Mitotic Cells (%) [9]: 40%
Population Normal (%) [9]: 95%
Population Pyknosed Nuclei (%) [9]: 12%
Population Tubulin-Different-Phenotype (%) [9]: 43%
Total Cell Count [9]: 123
Population Fragmented Nuclei (%) [10]: 31%
Population Healthy Nuclei (%) [10]: 56%
Population Hoechst High Intensity Objects (%) [10]: 7%
Population Membrane Permeable-Phenotype (%) [10]: 2%
Population Normal (%) [10]: 92%
Population Pyknosed Nuclei (%) [10]: 11%
Population Tubulin-Different-Phenotype (%) [10]: 45%
Total Cell Count [10]: 140
Population Apoptotic (%) [11]: 75%
Population Fragmented Nuclei (%) [11]: 23%
Population Healthy Nuclei (%) [11]: 56%
Population Hoechst High Intensity Objects (%) [11]: 7%
Population Membrane Permeable-Phenotype (%) [11]: 0%
Population Mitochondria Different-Phenotype (%) [11]: 22%
Population Mitotic Cells (%) [11]: 25%
Population Normal (%) [11]: 92%
Population Pyknosed Nuclei (%) [11]: 20%
Population Tubulin-Different-Phenotype (%) [11]: 67%
Total Cell Count [11]: 151
Population Apoptotic (%) [12]: 58%
Population Fragmented Nuclei (%) [12]: 49%
Population Healthy Nuclei (%) [12]: 34%
Population Hoechst High Intensity Objects (%) [12]: 8%
Population Membrane Permeable-Phenotype (%) [12]: 14%
Population Mitochondria Different-Phenotype (%) [12]: 11%
Population Mitotic Cells (%) [12]: 41%
Population Normal (%) [12]: 91%
Population Pyknosed Nuclei (%) [12]: 16%
Population Tubulin-Different-Phenotype (%) [12]: 65%
Total Cell Count [12]: 111
